Measured values as given in ChEMBL document CHEMBL1147244, “Constituents of the Vietnamese medicinal plant Streptocaulon juventas and their antiproliferative activity against the human HT-1080 fibrosarcoma cell line” (J Nat Prod, 2003).
pIC50: −log10 of the molar value.

test system: HT-1080; experiment: Antiproliferative activity against human HT1080 cells after 72 hrs by MTT assay; format: functional, cell-based; conditions: HT-1080, 72 h
In short: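 HT-1080 fibrosarcoma cells were grown in EME medium with 10% heat-inactivated FCS and 2 mM glutamine at 37 °C, 5% CO2. Cells were seeded at 2 × 10³ per well and left 24 h to attach. Samples were dissolved in DMSO/PBS, with final DMSO below 0.25%, and added at varying concentrations. After 2 h with MTT, formazan was extracted in DMSO and read at 550 nm. IC50 was taken from the mean of four wells.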

| Compound | pIC50 |
| --- | --- |
| C[C@H]1O[C@@H](O[C@@H]2C[C@H]3CC[C@@H]4[C@H](CC[C@]5(C)[C@@H](C6=CC(=O)OC6)CC[C@]45O)[C@@]3(C)[C@H](O)C2)C[C@@H](O)[C@@H]1O | 5.96 |
| C[C@H]1O[C@@H](O[C@H]2CC[C@]3(C)[C@H]4CC[C@]5(C)[C@@H](C6=CC(=O)OC6)CC[C@]5(O)[C@@H]4CC[C@]3(O)C2)C[C@@H](O)[C@@H]1O | 7.03 |
| CO[C@@H]1[C@@H](O)[C@H](O[C@@H]2[C@@H](C)O[C@@H](O[C@H]3CC[C@@]4(C)[C@H](CC[C@@H]5[C@@H]4CC[C@]4(C)[C@@H](C6=CC(=O)OC6)CC[C@]54O)C3)C[C@H]2OC)O[C@H](C)[C@H]1O[C@@H]1O[C@H](CO[C@@H]2O[C@H](CO)[C@@H](O)[C@H](O)[C@H]2O)[C@@H](O)[C@H](O)[C@H]1O | 6.66 |
| CC(=O)O[C@@H]1C[C@H](O[C@H]2CC[C@@]3(C)[C@H](CC[C@@H]4[C@@H]3CC[C@]3(C)[C@@H](C5=CC(=O)OC5)CC[C@]43O)C2)O[C@H](C)[C@H]1O[C@@H]1O[C@H](CO[C@@H]2O[C@H](CO)[C@@H](O)[C@H](O)[C@H]2O)[C@@H](O)[C@H](O)[C@H]1O | 6.23 |
| C[C@H]1O[C@@H](O[C@H]2CC[C@@]3(C)[C@H](CC[C@@H]4[C@@H]3CC[C@]3(C)[C@@H](C5=CC(=O)OC5)CC[C@]43O)C2)C[C@@H](O)[C@@H]1O[C@@H]1O[C@H](CO[C@@H]2O[C@H](CO)[C@@H](O)[C@H](O)[C@H]2O)[C@@H](O)[C@H](O)[C@H]1O | 7.27 |
| CO[C@@H]1[C@@H](O)[C@H](O[C@H]2CC[C@]3(C)[C@H]4CC[C@]5(C)[C@@H](C6=CC(=O)OC6)CC[C@]5(O)[C@@H]4CC[C@]3(O)C2)O[C@H](C)[C@H]1O[C@@H]1O[C@H](CO)[C@@H](O)[C@H](O)[C@H]1O | 6.17 |
| C[C@]12[C@H](CC[C@@H]3[C@@H]1CC[C@]1(C)[C@@H](C4=CC(=O)OC4)CC[C@]31O)C[C@@H](O)C[C@H]2O [ACOVENOSIGENIN A] | 5.92 |
| C[C@H]1O[C@@H](O[C@H]2CC[C@]3(C)[C@H]4CC[C@]5(C)[C@@H](C6=CC(=O)OC6)CC[C@]5(O)[C@@H]4CC[C@]3(O)C2)C[C@@H](O)[C@@H]1O[C@@H]1O[C@H](CO)[C@@H](O)[C@H](O)[C@H]1O [CORCHORUSOSIDE C] | 7.04 |
| C[C@]12CC[C@H](O[C@@H]3O[C@H](CO[C@@H]4O[C@H](CO)[C@@H](O)[C@H](O)[C@H]4O)[C@@H](O)[C@H](O)[C@H]3O)C[C@H]1CC[C@@H]1[C@@H]2CC[C@]2(C)[C@@H](C3=CC(=O)OC3)CC[C@]12O [DIGITOXIGENIN GENTIOBIOSIDE] | 5.80 |
| C[C@]12CC[C@H](O[C@@H]3O[C@H](CO)[C@@H](O)[C@H](O)[C@H]3O[C@@H]3O[C@H](CO)[C@@H](O)[C@H](O)[C@H]3O)C[C@H]1CC[C@@H]1[C@@H]2CC[C@]2(C)[C@@H](C3=CC(=O)OC3)CC[C@]12O [DIGITOXIGENIN SOPHOROSIDE] | 6.34 |
| C[C@]12CC[C@H](O)C[C@H]1CC[C@@H]1[C@@H]2CC[C@]2(C)[C@@H](C3=CC(=O)OC3)CC[C@]12O [DIGITOXIGENIN] | 5.82 |
| COc1cccc2c1C(=O)c1c(O)c3c(c(O)c1C2=O)C[C@@](O)(C(=O)CO)C[C@@H]3O[C@H]1C[C@H](N)[C@H](O)[C@H](C)O1 [DOXORUBICIN] | 7.23 |
| CO[C@@H]1C[C@H](O[C@H]2CC[C@@]3(C)[C@H](CC[C@@H]4[C@@H]3CC[C@]3(C)[C@@H](C5=CC(=O)OC5)CC[C@]43O)C2)O[C@H](C)[C@H]1O[C@@H]1O[C@H](CO[C@@H]2O[C@H](CO)[C@@H](O)[C@H](O)[C@H]2O)[C@@H](O)[C@H](O)[C@H]1O [ECHUJIN] | 7.26 |
| O=c1[nH]cc(F)c(=O)[nH]1 [FLUOROURACIL] | 5.43 |
| CO[C@@H]1C[C@H](O[C@H]2CC[C@]3(C)[C@H]4CC[C@]5(C)[C@@H](C6=CC(=O)OC6)CC[C@]5(O)[C@@H]4CC[C@]3(O)C2)O[C@H](C)[C@H]1O [PERIPLOCYMARIN] | 7.02 |
| C[C@]12CC[C@H](O[C@@H]3O[C@H](CO)[C@@H](O)[C@H](O)[C@H]3O)C[C@@]1(O)CC[C@@H]1[C@@H]2CC[C@]2(C)[C@@H](C3=CC(=O)OC3)CC[C@]12O [PERIPLOGENIN GLUCOSIDE] | 6.80 |
| C[C@]12CC[C@H](O)C[C@@]1(O)CC[C@@H]1[C@@H]2CC[C@]2(C)[C@@H](C3=CC(=O)OC3)CC[C@]12O [PERIPLOGENIN] | 6.09 |
| CC(=O)O[C@H]1C[C@]2(O)[C@@H]3CC[C@@H]4C[C@@H](O[C@H]5C[C@@H](O)[C@H](O[C@@H]6O[C@H](CO)[C@@H](O)[C@H](O)[C@H]6O)[C@@H](C)O5)CC[C@]4(C)[C@H]3CC[C@]2(C)[C@H]1C1=CC(=O)OC1 [SUBALPINOSIDE] | 6.74 |
